Experiments:
Assay type in all cases: functional
[1] = tested on: HCT-15; test: Cytotoxicity against human HCT15 cells after 48 hrs by SRB assay; conditions: HCT-15, 48 h
Outline: (§1)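 NCI 60-line five-dose screen. Cells were preincubated 24 h at 37 °C under 5% CO2 and 100% humidity, and time-zero plates were TCA-fixed when compound was added. Five 10-fold concentrations (0.01–100) were tested for 48 h. Cells were fixed with cold TCA (final 10%, 60 min, 4 °C), stained with 0.4% SRB for 10 min, and read at 515 nm. GI50, TGI and LC50 came from growth-percentage formulas, with out-of-range values given as > or <.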

[2] = Cytotoxicity against human EKVX cells after 48 hrs by SRB assay; outline: as §1
[3] = tested on: PC-3; test: Cytotoxicity against human PC3 cells after 48 hrs by SRB assay; conditions: PC-3, 48 h; outline: as §1
[4] = tested on: IGROV-1; test: Cytotoxicity against human IGROV1 cells after 48 hrs by SRB assay; conditions: IGROV-1, 48 h; outline: as §1
[5] = tested on: SK-MEL-2; test: Cytotoxicity against human SK-MEL-2 cells after 48 hrs by SRB assay; conditions: SK-MEL-2, 48 h; outline: as §1
[6] = tested on: MOLT-4; test: Cytotoxicity against human MOLT4 cells after 48 hrs by SRB assay; conditions: MOLT-4, 48 h; outline: as §1
[7] = tested on: U-251; test: Cytotoxicity against human U251 cells after 48 hrs by SRB assay; conditions: U-251, 48 h
Outline: (§2)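 NCI 60-line five-dose screen: cells plated, held 24 h at 37 °C, 5% CO₂ before treatment, with a TCA-fixed time-zero plate. Five final concentrations (0.01–100 µM, 10-fold dilutions) for 48 h. Cells fixed with cold TCA (10% final) and stained with 0.4% SRB in 1% acetic acid. Dye dissolved in 10 mM Tris and read at 515 nm. GI₅₀, TGI and LC₅₀ taken from percent-growth curves.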

[8] = tested on: HCT-116; test: Cytotoxicity against human HCT116 cells after 48 hrs by SRB assay; conditions: HCT-116, 48 h; outline: as §1
[9] = tested on: NCI-H226; test: Cytotoxicity against human NCI-H226 cells after 48 hrs by SRB assay; conditions: NCI-H226, 48 h; outline: as §1
[10] = tested on: BT-549; test: Cytotoxicity against human BT549 cells after 48 hrs by SRB assay; conditions: BT-549, 48 h; outline: as §1
[11] = tested on: IGROV-1; test: Growth inhibition of human IGROV1 cells at 10 uM after 48 hrs by SRB assay relative to control; conditions: IGROV-1, 48 h, read-out: GI
Outline: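 NCI single-dose primary screen: compound added at 1 × 10⁻⁵ M, cultures incubated 48 h. Protein stained with sulforhodamine B. Result given as percent growth of treated cells relative to untreated controls, where negative values mean cell kill.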

[12] = tested on: HCC 2998; test: Cytotoxicity against human HCC2998 cells after 48 hrs by SRB assay; conditions: HCC 2998, 48 h; outline: as §1
[13] = tested on: IGROV-1; test: Cytotoxicity against human IGROV1 cells assessed as cell growth at 10 uM after 48 hrs by SRB assay relative to control; conditions: IGROV-1, 48 h, read-out: Activity
Outline: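 Single-dose NCI screen. Compound was added at 1 × 10^-5 M and cultures were incubated 48 h. End point was sulforhodamine B protein staining, reported as percent growth of treated cells versus untreated control cells.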

[14] = tested on: NCI-H460; test: Cytotoxicity against human NCI-H460 cells after 48 hrs by SRB assay; conditions: NCI-H460, 48 h; outline: as §1
[15] = tested on: COLO 205; test: Cytotoxicity against human COLO205 cells after 48 hrs by SRB assay; conditions: COLO 205, 48 h; outline: as §1
[16] = tested on: T47D; test: Cytotoxicity against human T47D cells after 48 hrs by SRB assay; outline: as §2
[17] = tested on: SNB-75; test: Cytotoxicity against human SNB75 cells after 48 hrs by SRB assay; conditions: SNB-75, 48 h; outline: as §2
[18] = tested on: RXF 393; test: Cytotoxicity against human RXF393 cells after 48 hrs by SRB assay; conditions: RXF 393, 48 h; outline: as §1
[19] = read-out: LC50 (the source's name)
[20] = read-out: pLC50 (the source's name) (converted)

Compound: O=C(CCc1nnc2sc(-c3ccc(Cl)cc3Cl)nn12)c1nc2ccccc2[nH]1
- GI50 ([1]; read-out: GI50): 489 nM
- TGI ([1]; read-out: TGI): 2210 nM
- GI50 ([1]; read-out: pGI50 (converted)): 490 nM
- TGI ([1]; read-out: pTGI (converted)): 2240 nM
- GI50 ([2]; read-out: GI50): 1530 nM
- TGI ([2]; read-out: TGI): 3690 nM
- GI50 ([2]; read-out: pGI50 (converted)): 1550 nM
- TGI ([2]; read-out: pTGI (converted)): 3720 nM
- GI50 ([3]; read-out: GI50): 695 nM
- LC50 (concentration killing 50% of cells) ([3]; read-out: LC50): > 100000 nM
- TGI ([3]; read-out: TGI): 3900 nM
- GI50 ([3]; read-out: pGI50 (converted)): 692 nM
- LC50 (concentration killing 50% of cells) ([3]; read-out: pLC50 (converted)): > 100000 nM
- TGI ([3]; read-out: pTGI (converted)): 3890 nM
- GI50 ([4]; read-out: GI50): 1310 nM
- TGI ([4]; read-out: TGI): 3510 nM
- GI50 ([4]; read-out: pGI50 (converted)): 1320 nM
- TGI ([4]; read-out: pTGI (converted)): 3470 nM
- GI50 ([5]; read-out: GI50): 1760 nM
- CC50 [5, 19]: > 100000 nM
- TGI ([5]; read-out: TGI): 6670 nM
- GI50 ([5]; read-out: pGI50 (converted)): 1780 nM
- CC50 [5, 20]: > 100000 nM
- TGI ([5]; read-out: pTGI (converted)): 6610 nM
- GI50 ([6]; read-out: GI50): 282 nM
- CC50 [6, 19]: > 100000 nM
- TGI ([6]; read-out: TGI): > 100000 nM
- GI50 ([6]; read-out: pGI50 (converted)): 282 nM
- CC50 [6, 20]: > 100000 nM
- TGI ([6]; read-out: pTGI): > 100000 nM
- GI50 ([7]; read-out: GI50): 1280 nM
- CC50 [7, 19]: 5340 nM
- TGI ([7]; read-out: TGI): 2610 nM
- GI50 ([7]; read-out: pGI50 (converted)): 1290 nM
- CC50 [7, 20]: 5370 nM
- TGI ([7]; read-out: pTGI (converted)): 2630 nM
- GI50 ([8]; read-out: GI50): 320 nM
- CC50 [8, 19]: 5060 nM
- TGI ([8]; read-out: TGI): 1240 nM
- GI50 ([8]; read-out: pGI50 (converted)): 316 nM
- CC50 [8, 20]: 5010 nM
- TGI ([8]; read-out: pTGI (converted)): 1230 nM
- GI50 ([9]; read-out: GI50): 244 nM
- CC50 [9, 19]: 2590 nM
- TGI ([9]; read-out: TGI): 696 nM
- GI50 ([9]; read-out: pGI50 (converted)): 245 nM
- CC50 [9, 20]: 2570 nM
- TGI ([9]; read-out: pTGI (converted)): 692 nM
- GI50 ([10]; read-out: GI50): 2160 nM
- LC50 ([10]; read-out: LC50): > 100000 nM
- TGI ([10]; read-out: TGI): 4770 nM
- GI50 ([10]; read-out: pGI50 (converted)): 2140 nM
- LC50 ([10]; read-out: pLC50 (converted)): > 100000 nM
- TGI ([10]; read-out: pTGI (converted)): 4790 nM
- inhibition of growth at 10 µM [11]: ≤ 32%
- GI50 ([12]; read-out: GI50): 1630 nM
- CC50 [12, 19]: 6290 nM
- TGI ([12]; read-out: TGI): 3200 nM
- GI50 ([12]; read-out: pGI50 (converted)): 1620 nM
- CC50 [12, 20]: 6310 nM
- TGI ([12]; read-out: pTGI (converted)): 3160 nM
- growth at 10 µM [13]: 0.38%
- GI50 ([14]; read-out: GI50): 766 nM
- CC50 [14, 19]: 5210 nM
- TGI ([14]; read-out: TGI): 2170 nM
- GI50 ([14]; read-out: pGI50 (converted)): 759 nM
- CC50 [14, 20]: 5250 nM
- TGI ([14]; read-out: pTGI (converted)): 2190 nM
- GI50 ([15]; read-out: GI50): 767 nM
- CC50 [15, 19]: 5500 nM
- TGI ([15]; read-out: TGI): 2210 nM
- GI50 ([15]; read-out: pGI50 (converted)): 759 nM
- CC50 [15, 20]: 5500 nM
- TGI ([15]; read-out: pTGI (converted)): 2190 nM
- GI50 ([16]; read-out: GI50): 753 nM
- LC50 (concentration giving 50% net cell kill) ([16]; read-out: LC50): 7060 nM
- TGI ([16]; read-out: TGI): 2510 nM
- GI50 ([16]; read-out: pGI50 (converted)): 759 nM
- LC50 (concentration giving 50% net cell kill) ([16]; read-out: pLC50 (converted)): 7080 nM
- TGI ([16]; read-out: pTGI (converted)): 2510 nM
- GI50 ([17]; read-out: GI50): 1960 nM
- CC50 [17, 19]: 17100 nM
- TGI ([17]; read-out: TGI): 4650 nM
- GI50 ([17]; read-out: pGI50 (converted)): 1950 nM
- CC50 [17, 20]: 17000 nM
- TGI ([17]; read-out: pTGI (converted)): 4680 nM
- GI50 ([18]; read-out: GI50): 674 nM
- CC50 [18, 19]: 4550 nM
- TGI ([18]; read-out: TGI): 1990 nM
- GI50 ([18]; read-out: pGI50 (converted)): 676 nM
- CC50 [18, 20]: 4570 nM
- TGI ([18]; read-out: pTGI (converted)): 2000 nM

From ChEMBL document CHEMBL2331220, “Benzimidazole clubbed with triazolo-thiadiazoles and triazolo-thiadiazines: new anticancer agents” (2013)
